# This is a sample that favours compounds with a hit; in the whole collection about 3.5% have one here.
# NF-kB neuron act: NF-kB expression increase, human neuronal cells; NF-kB reporter expression; active compounds read high; fold change at 12.5 µM; 190,000 tested, 1.6% active; AID 1239; in the data active = fold change above about 3.3
# STAT1 act: STAT1 signaling activation; NIH 3T3 STAT1-luciferase reporter, IFN-gamma, luminescence; 100% = IFN-gamma alone, no compound; 200,000 tested, 2.6% active; activation (% of control), % at 5.5 µM;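 active = activation above the screen-wide mean activation plus 3 SD, cut at about 130% in these data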
# APP 5'UTR act: activates APP 5'UTR luciferase reporter; SH-SY5Y APP 5'UTR luciferase reporter, luminescence; zero percent = DMSO vehicle wells; activation, % at 2 µM; 190,000 tested, 1% active;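 active = activation above a set limit, based on mean plus 3 SD of controls, cut at about 140% in these data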
# Pf gamet viab: kills late stage P. falciparum gametocytes; P. falciparum stage V gametocytes, ATP luminescence, 24 h; inhibition, % at 10.9 µM; 150,000 tested, 0.065% active; AID 743093;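 active = inhibition above the mean plus 3 SD of compounds within the control limits, set per campaign, cut at about 38% in these data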
# FLuc act counter: affects firefly luciferase, flagging false hits in luciferase stimulation screens; ATPlite luciferase biochemical, luminescence, 10 min; 0 = ATP-free wells, 1 = DMSO control; activation factor at 10 µM; P08659; 200,000 tested, under 10 active;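 active = luciferase activation factor, scaled between plate controls, of at least 2 with compound at 10 µM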
# Target sequence (P08659 whole entry, looked up): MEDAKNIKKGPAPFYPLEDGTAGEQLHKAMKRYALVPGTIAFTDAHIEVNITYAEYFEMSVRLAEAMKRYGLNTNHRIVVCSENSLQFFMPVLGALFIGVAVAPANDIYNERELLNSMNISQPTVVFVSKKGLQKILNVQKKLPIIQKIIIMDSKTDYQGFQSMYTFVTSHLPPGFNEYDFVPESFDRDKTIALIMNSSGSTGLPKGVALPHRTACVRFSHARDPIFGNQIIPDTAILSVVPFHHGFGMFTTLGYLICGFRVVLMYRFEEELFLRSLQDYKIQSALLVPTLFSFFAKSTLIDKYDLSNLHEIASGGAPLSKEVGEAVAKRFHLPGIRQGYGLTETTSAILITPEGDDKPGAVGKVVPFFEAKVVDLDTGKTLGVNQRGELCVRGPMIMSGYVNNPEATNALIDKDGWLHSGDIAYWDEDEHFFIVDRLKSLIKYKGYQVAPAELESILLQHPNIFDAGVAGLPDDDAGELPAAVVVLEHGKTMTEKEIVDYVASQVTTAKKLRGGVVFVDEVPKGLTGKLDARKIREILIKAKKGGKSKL
#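 System: cell-free luciferase reagent; medium: PBS as buffer for the ATP substrate; doses: test compounds dosed from 2 mM stocks in 100% DMSO; incubation: 10 min, room temperature; measured by: luminescence from luciferase reaction; read-out: luciferase activation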
# FLuc inh counter: inhibits firefly luciferase, flagging false hits in luciferase inhibition screens; ATPLite firefly luciferase biochemical luminescence, 10 min; inhibition, % at 10 µM; 200,000 tested, 1.5% active;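 active = inhibition above about 50% when tested at 10 µM, limit read from the data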
# A number is an active result; 0 = inactive; - = no result given.
SMILES,NF-kB neuron act,STAT1 act,APP 5'UTR act,Pf gamet viab,FLuc act counter,FLuc inh counter
CN(C(=O)c1ccccc1C(=O)OCC(=O)NC(=O)NC(C)(C)C)C1CCCCC1,0,0,0,0,0,0
CCCCC(C(=O)NCCC(C)C)N(CCCN1CCOCC1)C(=O)c1snc(C(N)=O)c1N (centres undefined),0,0,0,-,0,0
Cc1ccccc1NC(=S)NNC(=O)c1csc2c1CCC(C)C2 (centres undefined),0,0,180,-,0,60
O=C(Nc1cccc(S(=O)(=O)N2CCCCCC2)c1)c1ccc2ccccc2n1,0,0,0,0,0,0
CNC(=O)COC(=O)c1ccc(-c2nc3ccccc3s2)s1,0,0,0,-,0,81
Cc1ccc(O)c(C2=NCCNC(C(F)(F)F)=C2)c1,0,0,0,0,0,0
Nc1ccc(O)cc1C(=O)OCC(=O)c1ccc(C2CCCCC2)cc1,6.77,0,0,0,0,0
CCOC(=O)/C(=C/Nc1ccc(F)cc1)[N+](=O)[O-],-,-,-,0,-,-
Cc1ccc2nc(-c3ccc(NC(=O)C4CCCO4)cc3)[nH]c2c1 (centres undefined),3.8,0,0,-,0,82
Cc1ccc2nc(-c3ccc(NC(=O)Cc4cccs4)cc3)[nH]c2c1,0,145,0,0,0,0
CC(=O)Nc1ccc(Nc2ncnc3c2cnn3-c2cccc(C)c2)cc1,0,144,0,0,0,0
Nc1c(C(=O)N2CCCC2)sc2nc(-c3ccccc3)ccc12,-,-,-,0,-,-
CCC(=O)Nc1cccc(C(=O)OCC(=O)c2ccccc2Cl)c1,0,130,0,-,0,0
CC(/C=C/c1ccc(N(C)C)cc1)=N\N=C(/N)SC1CC(=O)N(c2ccc(C(=O)O)cc2)C1=O (centres undefined),0,0,0,-,0,68.9
CC(=O)c1cn(CC(=O)Nc2ccccc2C(F)(F)F)c2ccccc12,-,-,-,0,-,-
O=C(O)Cc1ccc2sc(-c3ccccc3)nc2c1,0,0,0,0,0,0
COc1ccc(-c2cn3cccc(C)c3n2)cc1F,6.14,145.0,0,0,0,0
Cc1ccc(Nc2nc(CSc3nnc(-c4ccc(F)cc4)n3C)cs2)cc1,0,0,0,-,0,83.5
O=C1Nc2ccccc2S/C1=C/Nc1cccc(Cl)c1,0,130,0,0,0,0
COc1ccc(N2C(=O)CSC23C(=O)N2CCCc4cccc3c42)cc1 (centres undefined),0,0,0,42,0,0
O=C(Cc1ccccc1)N/N=C/c1ccc2c(c1)OCO2,0,0,0,0,0,0
CCCCCCOc1ccc(C(=O)O)cc1,-,-,-,0,-,-
Cn1c(SCc2ccccn2)nnc1-c1cnccn1,0,0,0,0,0,0
Nc1ccc(C(=O)N/N=C/c2sc(N3CCOCC3)nc2-c2ccccc2)cc1,0,0,0,0,0,0
Cc1cccc(OCCN2C(=O)C(=O)c3cccc(C)c32)c1,0,0,-,0,0,0
SMILES,NF-kB neuron act,STAT1 act,APP 5'UTR act,Pf gamet viab,FLuc act counter,FLuc inh counter
Cc1ccc(NC(=O)CSC2=NN3CCCC(=O)N=C3S2)c(C)c1,3.3,0,0,-,0,0
Cc1ccc2c(c1)N(CC(=O)N1CCCC1)C(=O)C(C)O2 (centres undefined),-,-,-,0,-,-
Cc1cc(C(=O)NCCc2ccccc2)ccc1[N+](=O)[O-],0,134.3,0,-,0,0
COc1cccc(OCCCCSc2ncccn2)c1,0,0,0,-,0,0
O=C(O)c1ccc(-c2nc(-c3ccc(Cl)cc3Cl)cs2)cc1,0,137,0,0,0,0
Cc1cnc(C(=O)Nc2ccc3c(c2)CCC3)cn1,7.4,0,163,0,0,0
CC(c1ccccc1)c1nnc(NC(=O)c2ccc3c(c2)OCO3)s1 (centres undefined),-,-,-,0,-,-
COc1ccc(OC)c(/C=C/C(=O)Nc2ccc3c(c2)CCC3)c1,0,0,0,0,0,0
CCOC(=O)Cn1cnc(-c2ccc([N+](=O)[O-])cc2)c1,0,136,0,-,0,0
COc1cccc(/C=N/Nc2nc3ccccc3[nH]2)c1O,-,-,-,0,-,-
O=c1[nH]c(-c2ccccn2)nc(C(F)(F)F)c1Br,0,0,0,-,0,0
CC(=O)Nc1ccc(-c2nc3cc(Cl)ccc3o2)cc1,-,-,-,0,-,-
COc1ccc(/C=C/c2ccncc2)cc1,0,144,0,0,0,0
CCSc1nnc(NC(=O)c2ccc3c(c2)OCO3)s1,3.35,0,0,-,0,0
C#CCOCCOCCOCCNc1nc(N2CCN(C(=O)[C@H](CCC(=O)O)n3cc(C(N)[C@H](C)CC)nn3)CC2)nc(N2CCN(C(=O)[C@H](CCC(=O)O)n3cc(C(N)[C@H](C)CC)nn3)CC2)n1 (some centres undefined),0,0,0,-,0,0
Brc1ccc(-c2csc(N3CCc4ccccc4C3)n2)cc1,0,0,0,-,0,0
CNc1nnc(-c2ccc(OC)cc2)s1,0,0,0,0,0,63
CNc1ccc(/C=C2\CSc3ccccc3C2=O)cc1[N+](=O)[O-],0,0,0,0,0,55.2
COc1ccc(Cc2nnc(NC(=O)c3ccco3)s2)cc1,0,0,0,-,0,0
COc1ccc(Cl)cc1NC(=O)CN1CCc2ccccc21,0,0,0,0,0,0
O=C(Oc1cccc(-c2cnc3ccccc3n2)c1)c1ccco1,3.49,0,0,0,0,0
Cc1ccc(N/N=C/c2c(O)cc(C)oc2=O)cc1,0,0,0,-,0,68.1
CN(C)c1ccc(N=Nc2ccccc2C(=O)OCC(=O)NCC2CCCCC2)cc1,0,0,0,0,0,0
COC(=O)C1(Cc2cc(-c3ccc([N+](=O)[O-])cc3)no2)CCN(C(=O)OC(C)(C)C)CC1,-,-,-,0,-,-
C/C(=N/NC(=O)c1ccc2c(c1)OCO2)c1ccc(Br)s1,0,136,0,0,0,0
SMILES,NF-kB neuron act,STAT1 act,APP 5'UTR act,Pf gamet viab,FLuc act counter,FLuc inh counter
CCc1ccc(C(=O)Nc2cc(C)ccc2F)s1,0,131.6,0,-,0,0
COc1ccc(NC(=S)N(CCN(C)C)C(C)c2ccco2)cc1Cl (centres undefined),0,0,0,0,0,0
COc1ccc(/C=N/NC(=O)c2[nH]c3ccc(Br)cc3c2-c2ccccc2)c(C(=O)O)c1OC,-,-,-,0,-,-
CS(=O)(=O)c1ccc2nc(NC(=O)c3ccco3)sc2c1,0,130.6,0,-,0,77.4
COc1cccc(/C=N/NC(=O)Cn2cnc3c2c(=O)n(C)c(=O)n3C)c1,-,-,-,0,-,-
O=C(CCOc1ccccc1)Nc1ccccc1[N+](=O)[O-],0,0,0,0,0,0
Nc1ccccc1N=Cc1ccc(-c2cccc(Cl)c2)o1,0,139.5,0,0,0,0
CC(=O)Nc1ccc(/C=C/c2ccc3c([N+](=O)[O-])cccc3n2)cc1,0,135.8,0,0,0,0
O=C(/C=C\c1ccccc1OC(=O)c1ccccc1F)c1cc2ccccc2o1,4.3,0,0,0,0,0
Clc1cccc(-c2nnc(-c3ccno3)o2)c1,-,-,-,0,-,-
Oc1ccc(Cl)cc1-c1cc(-c2ccccc2Cl)[nH]n1,0,0,0,0,0,0
CC1=CC(=O)C=C(C)C1=NOS(=O)(=O)c1ccccc1,4,0,0,-,0,0

# Screens from PubChem BioAssay.
